The source of these data is ChEMBL document CHEMBL1129555, “Arylacetamide-derived fluorescent probes: synthesis, biological evaluation, and direct fluorescent labeling of kappa opioid receptors in mouse microglial cells” (J Med Chem, 1996).

Structures are written as SMILES.

Assay [1] is filed under the species Cavia porcellus. Put plainly: Percent recovery after treatment with 500 nM of NTX and removal of NTX by 40 washes with buffer using smooth guinea pig ileal muscle. Format: functional. As to conditions: Muscle tissue. Put shortly:
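Agonist-treated guinea pig ileum was incubated with 500 nM naltrexone for 10 min. NTX was then removed by 40 washes with buffer, and recovery of electrically evoked twitch height was recorded as percent. n = 1.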

Assay [2] is filed under the species Cavia porcellus. Put plainly: Percent recovery of twitch height after 30-40 washes with buffer using smooth guinea pig ileal muscle. Format: functional. The note with it: Muscle tissue. The essentials:
(§1)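 After agonist treatment, the electrically stimulated guinea pig ileum or mouse vas deferens was washed 30-40 times with buffer alone. Percent recovery of twitch height was recorded, n = 1.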

Another assay is filed under the species Mus musculus. Put plainly: Percent recovery of twitch height after 30-40 washes with buffer using mouse vas deferens preparation. It counts as functional. The essentials: as §1
Assay [3] has as its target Kappa-type opioid receptor (Mus musculus, UniProt P33534). Put plainly: Inhibitory activity against Opioid receptor kappa 1 in electrically stimulated mouse vas deferens (MVD) preparation. The essentials: (§2)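 Electrically stimulated guinea pig longitudinal ileal muscle or mouse vas deferens preparations, run per earlier work. The read-out is inhibition of twitch, given as IC50 (nM), arithmetic mean ± SEM of at least three experiments.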

For assay [4], the target named is T1, Kappa-type opioid receptor (Cavia porcellus, UniProt P41144). Put plainly: Inhibitory activity against Opioid receptor kappa 1 in electrically stimulated guinea pig longitudinal ileal muscle (GPI) preparation. Put shortly: as §2
Another assay deals with Mu-type opioid receptor (Cavia porcellus, UniProt P97266). Put plainly: Binding affinity towards Opioid receptor mu 1 in guinea pig brain. The essentials:
(§3)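 Competition binding against radioligands in guinea pig brain membranes, modified from a published method. κ: 1 nM [³H]U69,593; µ: 2 nM [³H]DAMGO; δ1: 5 nM [³H]DPDPE; δ2: 2 nM [³H]DSLET. Ki values are geometric means of three experiments.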

Assay [5] has as its target T1, Kappa-type opioid receptor. Put plainly: Binding affinity towards Opioid receptor kappa 1 in guinea pig brain. Put shortly:
as §3

Sequence of Kappa-type opioid receptor (Mus musculus, UniProt P33534) (P33534 whole entry): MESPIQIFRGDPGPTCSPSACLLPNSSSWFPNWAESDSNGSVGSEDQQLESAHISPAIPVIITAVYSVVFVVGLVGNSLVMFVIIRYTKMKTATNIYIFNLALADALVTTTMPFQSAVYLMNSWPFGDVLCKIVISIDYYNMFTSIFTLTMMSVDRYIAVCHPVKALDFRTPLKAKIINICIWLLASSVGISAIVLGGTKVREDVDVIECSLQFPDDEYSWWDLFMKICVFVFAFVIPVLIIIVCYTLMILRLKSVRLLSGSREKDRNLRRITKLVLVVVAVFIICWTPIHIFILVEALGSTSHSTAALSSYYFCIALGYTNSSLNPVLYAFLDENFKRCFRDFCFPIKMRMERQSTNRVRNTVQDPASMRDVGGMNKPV
T1 sequence (P41144 whole entry): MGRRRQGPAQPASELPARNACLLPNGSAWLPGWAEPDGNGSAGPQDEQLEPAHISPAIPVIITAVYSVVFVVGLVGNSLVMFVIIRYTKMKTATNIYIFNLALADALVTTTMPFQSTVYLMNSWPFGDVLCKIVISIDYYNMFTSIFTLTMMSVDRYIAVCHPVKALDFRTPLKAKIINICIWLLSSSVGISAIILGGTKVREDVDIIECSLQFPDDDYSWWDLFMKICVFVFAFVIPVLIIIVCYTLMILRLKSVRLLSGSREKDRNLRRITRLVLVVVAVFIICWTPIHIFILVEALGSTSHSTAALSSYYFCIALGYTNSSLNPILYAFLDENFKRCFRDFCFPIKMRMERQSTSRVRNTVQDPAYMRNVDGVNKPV
Sequence of Mu-type opioid receptor (P97266 whole entry): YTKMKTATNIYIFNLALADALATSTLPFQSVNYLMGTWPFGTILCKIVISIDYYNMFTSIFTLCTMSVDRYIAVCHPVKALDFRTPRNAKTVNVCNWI

As usually defined, the IC50 is the concentration that gives 50% inhibition. A higher IC50 goes with weaker potency. On to `CN(C(=O)Cc1ccc(Cl)c(Cl)c1)[C@H](CN1CCCC1)c1cccc(NC(=O)CNC(=O)C/N=C(S)/N=C2\C=CC(=C3c4ccc(O)cc4Oc4cc(O)ccc43)C(C(=O)O)=C2)c1`, for which the Recovery in the assay filed under Cavia porcellus [1] was 37%; in the assay filed under Cavia porcellus [2], 34%; in the assay listed under Mus musculus, 100%. Further, the IC50 in assay [3] was 1.5 nM; in assay [4] it was 1.2 nM.
A word on the Ki: it is the dissociation constant of the complex between target and ligand, obtained from inhibition or displacement. As to `CN(C(=O)Cc1ccc(Cl)c(Cl)c1)[C@H](CN1CCCC1)c1cccc(NC(=O)C/N=C(S)/N=C2\C=CC(=C3c4ccc(O)cc4Oc4cc(O)ccc43)C(C(=O)O)=C2)c1`, the Recovery in the assay filed under Cavia porcellus [1] amounted to 97%; in the assay listed under Cavia porcellus [2], 39%; in the assay listed under Mus musculus it was 79%. The IC50 was found to be 1.2 nM in assay [3] and 0.17 nM in assay [4]. Also, the inhibition constant (Ki) at Mu-type opioid receptor worked out at 286 nM; in assay [5], 0.31 nM.
As for `CN(C(=O)Cc1ccc(Cl)c(Cl)c1)[C@H](CN1CCCC1)c1cccc(NC(=S)Nc2ccc(-c3c4ccc(=O)cc-4oc4cc(O)ccc34)c(C(=O)O)c2)c1`, the figures for the IC50 in assay [3] and in assay [4] were 1.2 nM and 0.37 nM, respectively.
`CN(C(=O)Cc1ccc(Cl)c(Cl)c1)C(CN1CCCC1)c1ccc(NC(=O)CNC(=O)C/N=C(S)\N=C2/C=CC(=C3c4ccc(O)cc4Oc4cc(O)ccc43)C(C(=O)O)=C2)cc1` (centres undefined): the figures for the IC50 in assay [3] and in assay [4] were 170 nM and 48 nM, respectively.
The like results for `CN(C(=O)Cc1ccc(Cl)c(Cl)c1)C(CN1CCCC1)c1ccc(NC(=O)C/N=C(S)/N=C2\C=CC(=C3c4ccc(O)cc4Oc4cc(O)ccc43)C(C(=O)O)=C2)cc1` (centres undefined) were, in that order, 102 nM and 62 nM.
As to `CN(C(=O)Cc1ccc(Cl)c(Cl)c1)[C@H](CN1CCCC1)c1cccc(N/C(S)=N/c2ccc(-c3c4ccc(=O)cc-4oc4cc(O)ccc34)c(C(=O)O)c2)c1`, the Recovery in the assay listed under Cavia porcellus [1] was 61%; in the assay listed under Cavia porcellus [2], 21%; in the assay filed under Mus musculus it was 100%.
Take `CN(C(=O)Cc1ccc(Cl)c(Cl)c1)[C@H](CN1CCCC1)c1ccccc1`: the Recovery in the assay listed under Cavia porcellus [1] came out at 32%; in the assay listed under Cavia porcellus [2], 20%.
For `CN(C(=O)Cc1ccc(Cl)c(Cl)c1)C(CN1CCCC1)c1ccc(N/C(S)=N/c2ccc(-c3c4ccc(=O)cc-4oc4cc(O)ccc34)c(C(=O)O)c2)cc1` (centres undefined), the IC50 in assay [3] came out at 12.6 nM; in assay [4], 5.2 nM.
For `CN(C(=O)Cc1ccc(Cl)c(Cl)c1)C(CN1CCCC1)c1ccc(NC(=O)CNC(=O)CNC(=O)CNC(=O)C/N=C(S)\N=C2/C=CC(=C3c4ccc(O)cc4Oc4cc(O)ccc43)C(C(=O)O)=C2)cc1` (centres undefined) the same measures were 421 nM and 166 nM.
In the case of `CN(C(=O)Cc1ccc(Cl)c(Cl)c1)[C@H](CN1CCCC1)c1cccc(NC(=O)CNC(=O)CNC(=O)CNC(=O)C/N=C(S)/N=C2\C=CC(=C3c4ccc(O)cc4Oc4cc(O)ccc43)C(C(=O)O)=C2)c1`, the Recovery in the assay listed under Cavia porcellus [1] worked out at 131%; in the assay filed under Cavia porcellus [2], 44%; in the assay filed under Mus musculus, 100%. Also, the IC50 stood at 6.5 nM in assay [3] and 0.15 nM in assay [4]. Moreover, the values for the Ki (at Mu-type opioid receptor; in assay [5]) were 631 nM and 0.91 nM, respectively.
